Series [1] deals with Hepatocyte. Description: Metabolic stability in cryopreserved human hepatocytes after 90 mins by radio-TLC assay. The class given is ADME, cell-based. To be noted: 1.5 h. In a few lines:
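Cryopreserved female human hepatocytes were thawed and resuspended in modified Krebs-Henseleit buffer, and the radiotracer in buffer was added to cell wells. Incubation was at 37 °C, 5% CO2. Aliquots taken at 5–120 min went into MeOH (2 volumes), were vortexed and centrifuged at 10,000 G for 5 min. Supernatant was run on silica TLC (10% EtOH/EtOAc) and read by radio-TLC scan. Viability was checked by Trypan Blue.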

For series [2], the system named is Mus musculus. Description: Biodistribution in tumor of EGFR negative-MDA-MB-435 cells-xenografted tumor-bearing nude SCID mouse at 1 to 2 MBq, iv after 1 hr postinjection. The class given is ADME, organism-based, Neoplasm. To be noted: in vivo. An outline of the steps:
(§1)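 Nude SCID mice bearing subcutaneous MDA-MB-468 flank xenografts (about 1 million cells), with MDA-MB-435 (about 1 million cells) implanted in the shoulder in some cohorts. Under isoflurane, 1–2 MBq radiotracer in saline was given by tail-vein injection. Mice (n = 4 per time point) were euthanized 1–3 h post injection. Blood, tumor and tissues were weighed and counted, giving decay-corrected %ID/g.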

Series [3] relates to Mus musculus. Description: Biodistribution in tumor of EGFR negative-MDA-MB-435 cells-xenografted tumor-bearing nude SCID mouse at 1 to 2 MBq, iv after 1 to 3 hrs postinjection. To be noted: in vivo.
Series [4] relates to Bone. The experiment in a line: Biodistribution in tumor-bearing nude SCID mouse bone at 1 to 2 MBq, iv after 1 hr postinjection. The class given is ADME, organism-based, Bone element. The following applies: in vivo. An outline of the steps: as §1
Series [5] deals with Mus musculus. Description: Biodistribution in tumor of 1 mg/kg PD153035 pretreated EGFR positive-MDA-MB-468 cells-xenografted tumor-bearing nude SCID mouse 1 to 2 MBq, iv after 1 hr relative to control. The series is classed as ADME, organism-based, Neoplasm. The arrangement: dose 1 mg/kg, route intravenous. To be noted: in vivo. An outline of the steps:
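A blocking arm received PD153035 1 mg/kg iv one hour before tail-vein injection of 1–2 MBq radiotracer in saline under isoflurane, compared with a control group. Nude SCID mice bore MDA-MB-468 flank xenografts (n = 4 per time point). Tumor was excised, weighed and counted, giving decay-corrected %ID/g.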

Series [6] has as its system Mus musculus. The experiment in a line: Biodistribution in tumor of EGFR positive-MDA-MB-468 cells-xenografted tumor-bearing nude SCID mouse at 1 to 2 MBq, iv after 1 to 3 hrs postinjection. The following applies: in vivo.
Series [7] deals with Bone. Description: Biodistribution in tumor-bearing nude SCID mouse bone at 1 to 2 MBq, iv after 3 hrs postinjection. The series is classed as ADME, organism-based, Bone element. To be noted: in vivo. An outline of the steps:
as §1

In series [8] the test system is Mus musculus. Description: Biodistribution in tumor of EGFR positive-MDA-MB-468 cells-xenografted tumor-bearing nude SCID mouse at 1 to 2 MBq, iv after 1 hr postinjection. The series is classed as ADME, organism-based, Neoplasm. The following applies: in vivo. In a few lines:
as §1

Series [9] has as its system Bone. Description: Biodistribution in tumor-bearing nude SCID mouse bone at 1 to 2 MBq, iv after 2 hrs postinjection. The series is classed as ADME, organism-based, Bone element. To be noted: in vivo. In a few lines: as §1

Take `CCOc1cc2ncnc(Nc3cccc([18F])c3)c2cc1OCC`: the Stability entry in [1] is given as “Stable”.
With `COc1cc2ncnc(Nc3ccccc3[18F])c2cc1OC`, the Drug uptake in [2] is recorded as < 0.6%; in series [3] it was < 0.6%; in [4], 2%; in series [5], “Active”; in series [6], < 0.6%; in [7], 2%. Also, the Drug uptake in [8] is on record as < 0.6%. In addition, in series [1], the Stability entry is on record as “Stable”.
Regarding `COc1cc2ncnc(Nc3cccc([18F])c3)c2cc1OC`, the Stability entry in [1] is given as “Stable”.
As for `COc1cc2ncnc(Nc3ccc([18F])cc3)c2cc1OC`, the Drug uptake is on record as 5% in series [9]; < 0.6% in series [2]; < 0.6% in series [3]; 5% in series [4]; < 0.6% in series [6]; < 0.6% in series [8]. Further, the Stability result in series [1] is “Unstable”.
For `CCOc1cc2ncnc(Nc3ccccc3[18F])c2cc1OCC`, the Drug uptake is < 0.6% in series [2]; < 0.6% in series [3]; 2% in [4]; < 0.6% in [6]; 2% in series [7]; < 0.6% in series [8]. Besides, the Stability entry in [1] is “Stable”.
As for `CCOc1cc2ncnc(Nc3ccc([18F])cc3)c2cc1OCC`, the Drug uptake was 5% in series [9]; < 0.6% in series [2]; < 0.6% in series [3]; 5% in [4]; < 0.6% in series [6]; < 0.6% in [8]. For the same compound, the Stability result in series [1] is reported as “Unstable”.

(Values after ChEMBL document CHEMBL1772994, “Metabolic stability of 6,7-dialkoxy-4-(2-, 3- and 4-[18F]fluoroanilino)quinazolines, potential EGFR imaging probes” (Bioorg Med Chem, 2011).)
